Assay outcomes: PubChem, several laboratories
Wee1 degr inh: blocks degradation of human Wee1 kinase | P30291 | HeLa Luc-Wee1K328M stability, luciferase luminescence; 100% = proteasome inhibitor MG132 effect | reporter increase, % at 5 µM | actives 1.2% (n = 220,000) | AID 1321;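 active means activation above the mean of all tested compounds plus 3 SD, set per screening run, cut at about 8.8% in these data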;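 further: cells exposed to compound for 20 h before luminescence read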
RBBP9 inh: human RBBP9 hydrolase inhibition; O75884; recombinant RBBP9, FP-Rh probe fluorescence polarization; inhibition, % at 7.94 µM; actives 0.2% (n = 220,000); AID 1515;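 active means inhibition above the campaign mean of all tested compounds plus 3 SD, cut at about 14% in these data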
Target sequence (O75884 whole entry, looked up): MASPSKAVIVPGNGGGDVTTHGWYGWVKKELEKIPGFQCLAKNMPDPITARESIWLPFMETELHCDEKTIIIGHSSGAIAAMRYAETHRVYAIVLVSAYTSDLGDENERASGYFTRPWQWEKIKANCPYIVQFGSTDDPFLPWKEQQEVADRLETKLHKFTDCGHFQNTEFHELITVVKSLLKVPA
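System: RBBP9 protein | Quantity: 2.5 µM RBBP9 dispensing solution, before mixing | Reagent: FP-Rh probe, 375 nM dispensing solution | Timing: Enzyme-compound preincubation 30 min, then probe labeling 45 min, 25 °C | Measured by: Fluorescence polarization | Read-out: % inhibition | Replication: One well per compound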
Arbovirus inh: antivirals against arbovirus infection | arbovirus infection cell-based antiviral screen | inhibition, % at 10 µM | actives 0.37% (n = 200,000); in the data active means inhibition above about 30%
PKD1 kinase inh: inhibitors of human PKD1 kinase. PKD1 kinase fluorescence polarization assay. inhibition, % (test concentration not listed). actives 0.056% (n = 200,000). Q15139; in the data active means inhibition above about 50%
Redox H2O2 prof: compounds producing H2O2 with reducing agent – biochemical, NIH compound library profiling, artefact control for MLSCN library redox annotation, primary screen | DTT-dependent redox cycling H2O2, phenol red/HRP absorbance; 100% = 100 µM peroxide control, 0% = buffer | activation, % at 10 µM | actives 0.03% (n = 200,000);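 active means activation of at least 50% relative to the plate's high and low controls in the primary single-dose screen; inactive means activation below 50%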;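 further: compound incubated with DTT at 0.8 mM final as the reducing agent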
p97 inhibitor: blocks human p97 ATPase activity; actives 0.42% (n = 220,000); recombinant p97 ATPase, Kinase-Glo ATP luminescence, 3 h; P55072; inhibition, % at 8 µM; in the data active means inhibition above about 15%
p97 confirm: human p97 ATPase inhibition, confirmation; shares compounds with p97 inhibitor; recombinant p97 ATPase, Kinase-Glo ATP luminescence; inhibition, % at 8 µM; actives 44% (n = 760);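 active means percent inhibition of p97 ATPase above a set limit, the primary screen's mean plus 3 SD, cut at about 15% in these data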
Hits are given with their value; . = inactive; / = not tested or not shown; ! = a repeat was not active. Shown are actives, neighbours in structure and some others; about 2.2% of the full set was active somewhere.

SMILES	Wee1 degr inh	RBBP9 inh	Arbovirus inh	PKD1 kinase inh	Redox H2O2 prof	p97 inhibitor	p97 confirm
O=C1CCN2C=Nc3cccc4ccc1c2c34	.	.	.	.	.	26	.
O=C(O)/C=C/C(=O)NCCc1ccccc1	.	.	.	.	.	.	/
CC1(C)OC(=O)C(=CNc2ccccn2)C(=O)O1	.	.	/	/	/	15	.
CC(=Nc1ccc(O)cc1)c1sc2ccccc2c1O	.	.	.	.	.	.	/
COCC1CCCCN1Cc1cn[nH]c1-c1ccc(OC)cc1OC (stereo unspecified)	.	.	.	.	.	.	/
Cc1[nH]n(-c2ccccc2)c(=O)c1/C=C1\C=NN=C1c1ccccc1	.	.	/	/	/	18	17
O=[N+]([O-])c1c(-c2cn[nH]c2)n[nH]c1-c1cn[nH]c1	.	.	/	/	/	25	36
Cc1cc(=O)[nH]c2ccc(Cl)cc12	.	.	.	.	.	16	.
C=CCc1ccccc1OCC(O)CN1CCN(Cc2ccc3c(c2)OCO3)CC1 (stereo unspecified)	.	.	.	.	.	16!	.
CCN(C(=O)COC(=O)c1cn(-c2ccccc2)nc1-c1ccccc1)C1CCS(=O)(=O)C1 (stereo unspecified)	.	.	.	.	.	.	/
N#Cc1c(N(CCO)CCO)nc(N)c2c(N)nc3c(c12)CC(=O)N3CC1CCCO1 (stereo unspecified)	.	.	/	/	/	26	.
Cc1ccc(S(=O)(=O)CCC(=O)c2ccc(O)cc2O)cc1	.	.	.	.	.	16	21
COCC1CCCCN1Cc1cn[nH]c1-c1ccc2cc(OC)ccc2c1 (stereo unspecified)	.	.	.	.	.	17	.
COc1cc(/C=C2\SC(=Nc3ccc(O)cc3)NC2=O)cc(OC)c1OC	.	.	/	/	/	.	/
O=S(=O)(/N=C(/Nc1ccccc1)C(F)(F)F)c1ccccc1	.	.	.	.	.	.	/
Cc1cc(/C=C(/C#N)c2nc3ccccc3[nH]2)c(C)n1-c1ccccc1C(=O)O	.	.	.	.	.	.	/
Oc1ccc2ccccc2c1C=NCc1cn2ccsc2n1	.	.	.	.	.	40	.
c1ccc(COc2cccc(CNCc3ccccn3)c2)cc1	.	.	.	.	.	.	/
Cc1ccc(NC(=S)N(Cc2cccs2)Cc2cc3cccc(C)c3[nH]c2=O)cc1	.	.	.	.	.	.	/
COc1ccccc1C(=O)NCC(=O)N/N=C/c1ccncc1	.	.	.	.	.	16	.
O=C(O)CCNc1cc2ccccc2cc1C(=O)O	.	.	.	.	.	.	/
COc1ccc(/C=N/N(C)c2cc(=O)n(C)c(=O)[nH]2)cc1OC	.	.	.	.	.	18	.
CCOC(=O)Cc1csc(NC(=O)CCN2C(=O)c3ccccc3C2=O)n1	.	.	.	.	.	.	/
CSc1nsc(SCc2ccc(Cl)cc2)n1	.	.	.	.	.	26	.
CC(C)[C@@H]1NC(=O)c2cc([N+](=O)[O-])cc(I)c2NCCC[C@@H](C(N)=O)NC(=O)[C@H](CO)NC1=O	.	.	.	.	.	.	/
SMILES	Wee1 degr inh	RBBP9 inh	Arbovirus inh	PKD1 kinase inh	Redox H2O2 prof	p97 inhibitor	p97 confirm
N#Cc1ccc(/C=N/NC(=O)c2cc(-c3cccs3)nc3ccccc23)cc1	.	.	.	.	.	.	/
Cc1ccc(C)c(S(=O)(=O)Nc2ccc3scnc3c2)c1	.	.	.	.	.	.	/
Nc1cc(-c2ccncc2)c[nH]c1=O	.	.	.	.	.	23	.
Cc1cc(/C=C(/C#N)c2nc3ccccc3[nH]2)c(C)n1-c1cc(C(=O)O)cc(C(=O)O)c1	.	.	.	.	.	17	.
Cc1cc2c(N)cccc2nn1	.	.	.	.	.	32	.
CSC1=N/C(=C/c2cccnc2)C(=O)N1Cc1ccccc1	.	.	/	/	/	.	/
Cc1cc(C)n2c(Nc3ccc4c(c3)OCCO4)c(-c3ccco3)nc2n1	.	.	.	.	.	.	/
CCOC(=O)N1CCC(n2c(SCC(=O)Nc3nccs3)nc3ccsc3c2=O)CC1	.	.	.	.	.	.	/
COc1ccc(C(=O)Nc2ccccc2C(=O)O)cc1NC(=O)C(c1ccccc1)c1ccccc1	.	.	/	/	/	.	/
CC1(C)OC(=O)C(=CNc2ncccn2)C(=O)O1	.	.	.	.	.	.	/
Cn1nnc2cc(C(=O)N3CCSCC3)ccc21	.	.	.	.	.	17	.
CCOC(=O)c1[nH]ncc1CN1CCC(Cc2cccc(OC)c2)(C(=O)OCC)CC1	.	.	/	/	/	.	/
O=C(CC1Sc2ncnn2C1=O)Nc1ccccc1 (stereo unspecified)	.	.	.	.	.	16	.
N#Cc1c(-c2ccco2)cc(-c2ccccc2)[nH]c1=O	.	.	/	/	/	22	.
Cc1ccc(/C=C2/SC(=O)NC2=S)o1	.	.	.	.	.	26	.
O=c1[nH]c2c(c(=O)[nH]1)CCC2	.	.	.	.	.	.	/
C/C(=N\NC(=O)c1cccc(F)c1)c1ccc(Br)s1	.	.	.	.	.	19	.
COCc1cc(C)nc(Oc2ccccc2)c1C#N	.	.	.	.	.	.	/
Cc1cccc(C)c1NC(=O)COC(=O)c1cccnc1	.	.	.	.	.	17	.
O=C(CCc1ccccc1)NC(c1cccs1)c1cc(Cl)c2cccnc2c1O (stereo unspecified)	.	.	.	.	.	19	.
COc1ccc([N+](=O)[O-])c(S(=O)(=O)c2ccccc2)n1	.	.	/	/	/	15	17
Cc1nnsc1S(=O)(=O)Cc1ccccc1C(F)(F)F	.	.	.	.	.	.	/
COc1ccc(CNc2ncnc3c2[nH]c2ccccc23)cc1	.	.	/	/	/	16	20
O=[N+]([O-])c1ccccc1NC(=S)N/N=C/c1ccc(O)c(O)c1	.	.	.	.	.	19	22
CC(=O)NC1=NN(C(C)=O)C(c2ccc(F)cc2)S1 (stereo unspecified)	.	.	.	.	.	.	/
Cc1ccc(SC/C(O)=C(\C#N)c2nc3ccccc3s2)cc1	.	.	.	.	.	21	39
O=C(NNC(=O)c1cc2cc(Br)ccc2oc1=O)c1ccc(O)cc1O	.	.	.	.	.	19	24
COc1cc2[nH]c(=S)n(NC(=O)CC(C)C)c(=O)c2cc1OC	.	.	.	.	.	.	/
